In brackets after ≈: the same amount, converted by molar mass.
Key:
Assay type in all cases: functional
Conditions in all cases: read-out: ED50 (the source's name)
[1] = tested on: A549; experiment: Cytotoxicity against human A549 cells
Summary of the method: (§1)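 In vitro cytotoxicity against cultured human tumour cell lines: A549 (lung adenocarcinoma) and HT-29 (colon adenocarcinoma), both obtained from a cell-line collection.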

[2] = tested on: HT-29; experiment: Cytotoxicity against human HT-29 cells; summary of the method: as §1
[3] = tested on: P388; experiment: Cytotoxicity against mouse P388 cells
Summary of the method: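 Murine P-388 lymphocytic leukaemia cells, supplied by an academic laboratory, were exposed to compounds in culture and cytotoxicity was measured in vitro.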

C=C1CC/C=C(\C)CC[C@@H]2/C(=C\C=C\C(C)(C)O)CO[C@H](O)[C@@H]12
EC50 [1]: 4.85 µg/mL (≈ 15.2 µM) | EC50 [2]: 12.9 µg/mL (≈ 40.5 µM) | EC50 [3]: 3.45 µg/mL (≈ 10.8 µM)

C=C1CC/C=C(\C)CC[C@@H]2/C(=C\C=C\C(C)(C)O)[C@@H](OC)O[C@H](OC)[C@@H]12 [XENIBECIN]
EC50 [1]: 13.4 µg/mL (≈ 37 µM) | EC50 [2]: 12.5 µg/mL (≈ 34.5 µM) | EC50 [3]: 3.96 µg/mL (≈ 10.9 µM)

C=C1CC[C@@H]2O[C@@]2(C)CC[C@H]2[C@H]1C(=O)O[C@@]2(/C=C/C=C(C)C)CO
EC50 [1]: 18.8 µg/mL (≈ 56.6 µM) | EC50 [2]: 5.33 µg/mL (≈ 16 µM) | EC50 [3]: 3.66 µg/mL (≈ 11 µM)

C=C1CC[C@@H]2/C(=C\C=C\C(C)(C)O)COC(=O)[C@H]2C(=C)CCC1OO (stereo partly specified)
EC50 [1]: 4.77 µg/mL (≈ 13.7 µM) | EC50 [2]: 8.31 µg/mL (≈ 23.8 µM) | EC50 [3]: 0.04 µg/mL (≈ 0.115 µM)

C=C1CC[C@@H]2O[C@@]2(C)CC[C@@H]2/C(=C\CC3OC3(C)C)COC(=O)[C@@H]12 (stereo partly specified)
EC50 [1]: 11.6 µg/mL (≈ 34.9 µM) | EC50 [2]: 7.77 µg/mL (≈ 23.4 µM) | EC50 [3]: 3.35 µg/mL (≈ 10.1 µM)

C=C1CC/C=C(\C)CC[C@@H]2/C(=C\CC3OC3(C)C)COC(=O)[C@@H]12 (stereo partly specified)
EC50 [1]: 11.2 µg/mL (≈ 35.4 µM) | EC50 [2]: 21.1 µg/mL (≈ 66.7 µM) | EC50 [3]: 2.87 µg/mL (≈ 9.07 µM)

C=C1CC[C@@H]2O[C@@]2(C)CC[C@H](/C(=C\CC2OC2(C)C)COC(C)=O)[C@H]1C(=O)OC (stereo partly specified) [XENITACIN]
EC50 [1]: 3.26 µg/mL (≈ 8.02 µM) | EC50 [2]: 1.12 µg/mL (≈ 2.76 µM) | EC50 [3]: 1.09 µg/mL (≈ 2.68 µM)

Source: ChEMBL document CHEMBL1150164, “New cytotoxic xenia diterpenoids from the Formosan soft coral Xenia umbellata” (2002)
